Bioassay records deposited in PubChem by Johns Hopkins Ion Channel Center.
Only some compounds are listed: those with a hit (about 3.8% of all), similar ones and a draw of the others.
KCNK9 inh = inhibitors of human KCNK9 two-pore domain potassium channel. HEK293 KCNK9, FluxOR thallium flux fluorescence; active compounds read low. Q9NPC2. AID 488922. 310,000 tested, 1.2% active. B-score at 10 µM;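 active = ratio B-score over 3 SD below the library mean, with starting fluorescence within 5 SD of its mean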;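 note: negative B-score means less thallium flux so channel inhibition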
hERG protect = hERG (human) protection from proarrhythmic block; Q12809; CHO-hERG, FluxOR thallium flux, dofetilide IC70 present; activation (rescue from dofetilide block), less the hit threshold, % at 10 µM; 310,000 tested, 0.51% active; AID 1511;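 active = activation above the mean of controls blocked by dofetilide plus 5 SD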;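 note: thallium influx through hERG after potassium depolarization seen as dye fluorescence rise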
KCNK3 block = human KCNK3 channel inhibition, primary screen; O14649; CHO-KCNK3 thallium flux, FluxOR fluorescence; active compounds read low; B-score at 10 µM; 340,000 tested, 0.84% active; AID 602410;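 active = B-score under library mean minus 4 SD, starting fluorescence ratio at most library mean plus 5 SD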;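 note: more negative B-score means stronger inhibition of thallium flux through KCNK3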
Kir21 block = blocks the mouse Kir2.1 inward-rectifier potassium channel. HEK293-Kir2.1, FluxOR thallium flux fluorescence; active compounds read low. B-score at 10 µM. 310,000 tested, 0.85% active;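 active = fluorescence ratio B-score at or below minus 3 SD of library scores, with starting-brightness B-score within 2 SD, cut at about -4.2 in these data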;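 note: channel flux triggered by added potassium and thallium sulfate stimulus; B-score of peak minus minimum fluorescence over baseline after thallium stimulus; more negative B-score means stronger Kir2.1 block with less thallium influx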
Target sequence (P35561 whole entry, looked up): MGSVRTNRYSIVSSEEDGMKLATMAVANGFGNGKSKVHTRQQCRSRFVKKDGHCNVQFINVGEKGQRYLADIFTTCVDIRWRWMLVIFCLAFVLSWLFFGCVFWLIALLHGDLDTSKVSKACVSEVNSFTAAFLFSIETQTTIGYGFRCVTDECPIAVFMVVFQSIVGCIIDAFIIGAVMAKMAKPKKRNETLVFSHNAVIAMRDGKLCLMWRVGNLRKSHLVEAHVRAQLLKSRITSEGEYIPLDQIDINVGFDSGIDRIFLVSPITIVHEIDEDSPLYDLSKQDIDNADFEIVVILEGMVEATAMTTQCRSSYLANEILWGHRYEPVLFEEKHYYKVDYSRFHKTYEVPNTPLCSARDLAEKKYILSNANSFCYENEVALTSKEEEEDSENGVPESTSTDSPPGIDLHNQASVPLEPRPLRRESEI
KCNQ1 block = blocks the human KCNQ1 potassium channel; 310,000 tested, 1.3% active; AID 2642; CHO-K1 KCNQ1, FluxOR thallium flux fluorescence; active compounds read high; B-score at 10 µM; P51787;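 active = compounds whose thallium flux B-score, printed positive for inhibition, exceeds three library SD while starting fluorescence stays within three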;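 note: channel opened by potassium depolarization with thallium stimulus after 20 min compound exposure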
KCNQ1 pot = potentiates or activates the human KCNQ1 potassium channel; P51787; CHO-K1 KCNQ1, thallium flux FluxOR fluorescence; active compounds read high; B-score at 10 µM; 310,000 tested, 0.35% active; AID 2648;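 active = fluorescence ratio B-score, a plate-corrected score, at least three library SD, with initial intensity B-score within 5 SD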
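Medium – assay buffer, equal DMSO in all wells · Material – CHO-K1 cell line with stable KCNQ1 potassium channel expression · Signal – kinetic FluxOR thallium fluorescence, 10-s 1-Hz baseline, 110-s post-stimulus read · Compound – single concentration per compound, DMSO matched to controls · Schedule – 37 °C overnight plating, 90-min dark dye load, 20-min compound pretreatment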
KCNK9 block conf = confirmation of human KCNK9 potassium channel inhibitors; shares compounds with KCNK9 inh; HEK293 KCNK9 cells, FluxOR thallium flux fluorescence; inhibition, % at 10 µM; 4,900 tested, 43% active; AID 492992;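 active = thallium signal inhibited by more than 5 SD of the compound-free buffer control wells, on both duplicate plates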;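 note: 0% = assay buffer control wells without compound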
Kir21 sel = mouse Kir2.1 off-target activity of KCNK9 modulators; shares compounds with KCNK9 inh; Kir2.1 cells, FluxOR thallium flux fluorescence; inhibition, % at 10 µM; 4,900 tested, 4% active;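 active = thallium signal drop more than 5 SD beyond the mean of the no-compound control wells, seen in both duplicate plates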;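 note: signal is fluorescence rise after thallium addition divided by baseline fluorescence; plate controls were assay buffer only for no effect and full block by chlorpromazine control for full effect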
KCNK9 uninduced = second check of KCNK9 modulator effects in non-induced HEK293 cells | shares compounds with KCNK9 inh | FluxOR thallium flux | inhibition, % at 10 µM | 4,900 tested, 40% active;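 active = thallium signal drop beyond 5 SD of the untreated control mean, on both duplicate plates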;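 note: plate controls were buffer only IC0 wells for no effect and SID17386958 at its maximal inhibitory level for full effect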
Starred values were filed as active, the others as inactive; i = inactive; · = no result shown.

SMILES	KCNK9 inh	hERG protect	KCNK3 block	Kir21 block	KCNQ1 block	KCNQ1 pot	KCNK9 block conf	Kir21 sel	KCNK9 uninduced
COc1ccccc1NC(=O)CCc1nnc2ccc(N3CCN(C)CC3)nn12	i	-6	i	2.1	i	i	·	·	·
COCCCn1c(SCC(=O)N2CCOCC2)nc2cc(Cl)ccc2c1=O	·	·	i	·	·	·	·	·	·
CC(C)S(=O)(=O)c1nsc2nc(=O)c(/C=C3\C=Nc4ccccc43)c(N)n12	i	-22	i	0.38	i	i	i	i	i
Cc1ccc(C)c(N2CCN(CC3CC=CCC3)CC2)c1 (centres undefined)	i	4	i	-0.2	i	i	i	i	i
CCCCC(CC)CNC(=O)C(=O)c1ccccc1NC(C)=O (centres undefined)	i	-6	i	-0.04	i	i	·	·	·
COc1ccc(NC2CCCN(C(=O)CCOc3ccccc3)C2)cc1 (centres undefined)	i	-8	i	-0.47	i	i	i	i	i
C=CCn1c(SCCC)nc2sc3c(c2c1=O)CCc1ccccc1-3	i	-8	i	0.57	i	i	i	i	i
O=C(Nc1ccccc1)c1ccc2nc(-c3ccco3)c(-c3ccco3)nc2c1	i	-10	i	0.94	i	i	·	·	·
O=C(CCCSc1ccc(Cl)cc1)Nc1ccccc1O	i	-14	i	0.01	9*	i	i	i	i
CCOC(=O)C1=C(C)OC(N)=C(C#N)C1c1ccccc1 (centres undefined)	i	-18	i	-1.3	i	i	·	·	·
COc1ccc(-n2c(Cc3cccn3C)nnc2SCC(=O)Nc2cccc(Cl)c2)cc1	i	-3	i	1.8	i	i	i	i	i
O=C(CSc1nc2nc(-c3cccs3)cc(C(F)(F)F)c2c(=O)[nH]1)Nc1c(F)c(F)c(F)c(F)c1F	i	-13	i	0.17	10*	i	i	i	i
Cc1ccc(C)c(N2CCN(C(=O)CCc3nc(-c4ccccc4Cl)no3)CC2)c1	·	·	i	·	·	·	·	·	·
O=C(Nc1ccc(NC(=O)c2cccs2)cc1)c1cccs1	i	-5	i	1.1	i	i	·	·	·
O=c1cc(CN2CCN(Cc3ccccc3)CC2)c2cc3c(cc2o1)CCC3	i	-9	i	-0.02	i	i	i	i	i
CCNC(=S)N(Cc1c(C)noc1C)c1ccccc1	i	-7	i	-3.5	i	i	·	·	·
Cc1cccc(NS(=O)(=O)c2cc(C(=O)N3CCc4ccccc4C3)ccc2Cl)c1C	-15*	-2	i	-0.56	i	i	68%*	i	i
COc1cc2[nH]c(=O)n(CCC(=O)NCCCN3CCN(c4ccccc4F)CC3)c(=O)c2cc1OC	i	-9	i	1.4	i	i	·	·	·
COc1cc(-c2c(C#N)c(N)nc(SCc3ccncc3)c2C#N)cc(OC)c1OC	-10*	-16	i	0.05	i	i	i	i	27%*
CCc1ccc(C(=O)c2cnc3ccc(OC)cc3c2N2CCN(CC)CC2)cc1	i	-13	i	-1	i	i	i	i	i
Cc1c(C)n(CC(O)CN2CCOCC2)c2ccccc12 (centres undefined)	i	-5	i	1.5	i	i	·	·	·
O=C1CCC(c2ccccc2)=NN1	i	-12	i	0.92	i	i	·	·	·
COc1cc(C(=O)N2CCCCCCC2)ccc1OC1CCN(C(C)=O)CC1	i	-11	i	-1.4	i	i	·	·	·
CCN(CC)c1ccc(/C=N/OCC(=O)N2CCCc3ccccc32)cc1	i	-11	i	-2.5	i	i	i	i	i
OCCC1CN(Cc2nc3ccccc3[nH]2)CCN1C1CCCC1 (centres undefined)	i	-17	i	0	i	i	·	·	·
SMILES	KCNK9 inh	hERG protect	KCNK3 block	Kir21 block	KCNQ1 block	KCNQ1 pot	KCNK9 block conf	Kir21 sel	KCNK9 uninduced
COc1ccccc1CN1CCN(S(=O)(=O)c2ccccc2)CC1	i	2	i	-0.36	i	i	i	i	i
Cn1c(=O)c2c(nc(CN3CCN(c4ccccc4F)CC3)n2CCCc2ccccc2)n(C)c1=O	i	-7	i	0.39	i	i	i	i	i
CCC1CCCCN1C(=O)CSc1nc2ccsc2c(=O)n1Cc1ccccc1 (centres undefined)	i	-23	i	-0.67	i	i	i	i	i
CCc1nnc(NS(=O)(=O)c2ccc(NCc3cc(Br)ccc3O)cc2)s1	i	-16	i	2.3	i	i	i	i	i
Cc1nn(C(C)C(=O)NCCCN2CCCC2)c(=O)c2nn(-c3ccccc3)c(C)c12 (centres undefined)	i	-5	i	0.77	i	i	·	·	·
CCc1c(C)nc(N2CCN(c3cccc(OC)c3)CC2)[nH]c1=O	i	-2	i	-0.02	i	i	·	·	·
O=C(Nc1ccccc1-c1nnc(SCc2ccccc2Cl)o1)c1ccccc1	i	-8	i	0.77	i	i	i	i	i
CC(=O)Nc1ccc(C(=O)COC(=O)C2CC2C)c(F)c1 (centres undefined)	·	·	i	·	·	·	·	·	·
Cc1c(-c2cc(Br)ccc2O)nc2cc3c(cc2c1C)OCO3	i	-4	i	1.1	i	i	·	·	·
Cc1ccc(NC(=O)C2CC2c2ccccc2)c([N+](=O)[O-])c1 (centres undefined)	i	-4	i	1.6	i	i	·	·	·
N#CC(c1ccccc1)C1CCN(Cc2ccccc2)CC1 (centres undefined)	i	-8	i	-5.2*	i	i	i	i	i
Clc1ccccc1-c1ccc(CN2CCN(c3ccccc3)CC2)o1	i	-5	i	-1.4	i	i	i	i	i
O=C(NC1CCCN(Cc2ccc(Cl)cc2)C1)c1ccoc1 (centres undefined)	i	-7	i	1.1	i	i	·	·	·
O=C(NN1C(=O)C2C3C=CC(C3)C2C1=O)c1cccc(Cl)c1 (centres undefined)	i	-6	i	-0.29	i	i	·	·	·
